Results from ChEMBL document CHEMBL4229422, “Synthesis and pharmacological evaluation of pyrazolo[4,3-c]quinolinones as high affinity GABAA-R ligands and potential anxiolytics” (Bioorg Med Chem, 2018).
The source made the active and inactive calls. No cut-off for these calls is given here.

What was measured:
[1] = Displacement of [3H]-FNZ from benzodiazepine binding site of GABAA receptor in bovine synaptosomal membranes after 1 hr by scintillation counting method; type: cell membranes, Bos taurus
[2] = tested on: Rattus norvegicus; experiment: Anxiolytic activity in Wistar rat assessed as time spent on open arms at 1 mg/kg, ip administered 30 mins prior to testing measured for 5 mins by elevated plus-maze test (reference value: 20%); type: functional
In short: (§1)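 Adult male Wistar rats (65–75 days, 280–320 g), group-housed, 12 h light–dark, 21-22 °C, handled on four days beforehand. Doses of 0.25, 0.5, 1 and 3 mg/kg were dissolved in propylenglycol, diluted in aqueous 0.6 % v/v Tween 80 and given ip 30 min before the EPM. Vehicle controls received the same mixture. Behaviour was recorded 5 min as % time in open arms relative to open plus closed arms. About 7 rats per dose, mean ± S.E.M., ANOVA.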

[3] = tested on: Rattus norvegicus; experiment: Toxicity in Wistar rat assessed as change in locomotor activity at 1 mg/kg, ip administered 30 mins; type: organism-based; conditions: in vivo, 0.5 h
In short: (§2)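 Locomotor or exploratory activity was scored as the number of closed-arm entries during the 5 min EPM session. Male Wistar rats (280–320 g) received 0.25–3 mg/kg ip 30 min beforehand, in propylenglycol diluted with 0.6 % v/v Tween 80. Vehicle-injected controls were included. About 7 rats per dose, ANOVA.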

[4] = tested on: Rattus norvegicus; experiment: Anxiogenic activity in Wistar rat assessed as reduction in time spent on open arms at 0.25 to 0.5 mg/kg, ip administered 30 mins prior to testing measured for 5 mins by elevated plus-maze test; type: functional, organism-based; in short: as §1
[5] = tested on: Rattus norvegicus; experiment: Toxicity in Wistar rat assessed as change in locomotor activity at 0.25 to 3 mg/kg, ip administered 30 mins; type: organism-based; conditions: in vivo, 0.5 h; in short: as §2
[6] = tested on: Rattus norvegicus; experiment: Anxiolytic activity in Wistar rat assessed as increase in time spent on open arms at 0.5 mg/kg, ip administered 30 mins prior to testing measured for 5 mins by elevated plus-maze test; type: functional, organism-based; in short: as §1
[7] = tested on: Rattus norvegicus; experiment: Anxiogenic activity in Wistar rat assessed as reduction in time spent on open arms at 0.25 to 3 mg/kg, ip administered 30 mins prior to testing measured for 5 mins by elevated plus-maze test; type: functional, organism-based; in short: as §1

## Cc1ccc2[nH]cc3c(=O)n(-c4ccccc4)nc-3c2c1
[1]
  IC50: 0.589 nM
  Ki: 0.313 nM

## Cc1ccc2[nH]cc3c(=O)n(-c4ccccc4F)nc-3c2c1
[1]
  IC50: 0.37 nM
  Ki: 0.196 nM

## COc1ccc(-n2nc3c4cc(C)ccc4[nH]cc-3c2=O)cc1
[2]
  Activity: 50%
[1]
  IC50: 0.542 nM
  Ki: 0.288 nM
[3]
  Activity: Non-Toxic

## Cc1ccc2[nH]cc3c(=O)n(-c4ccc(F)cc4)nc-3c2c1
[1]
  IC50: 1.15 nM
  Ki: 0.612 nM

## O=c1c2c[nH]c3ccc(Br)cc3c-2nn1-c1ccccc1
[1]
  IC50: 0.823 nM
  Ki: 0.437 nM
[4]
  Activity: Active

## COc1ccc(-n2nc3c4cc(Br)ccc4[nH]cc-3c2=O)cc1
[5]
  Activity: Non-Toxic
[6]
  Activity: Active
[1]
  IC50: 0.326 nM
  Ki: 0.173 nM

## O=c1c2c[nH]c3ccc(Br)cc3c-2nn1-c1ccc(F)cc1
[5]
  Activity: Toxic
[1]
  IC50: 1.47 nM
  Ki: 0.78 nM
[7]
  Activity: Active

## COc1ccc2[nH]cc3c(=O)n(-c4ccc(F)cc4)nc-3c2c1
[1]
  IC50: 1.84 nM
  Ki: 0.98 nM

## COc1ccc2[nH]cc3c(=O)n(-c4ccccc4F)nc-3c2c1
[1]
  IC50: 1.5 nM
  Ki: 0.797 nM
